TbMetRS inhib = T. brucei MetRS inhibitors, primary screen, biochemical, luminescence. AID 624268, 2012. methionyl-tRNA synthetase (Trypanosoma brucei brucei). inhibition, % at 11.9 µM. hit rate 0.4% among 360,000. purified T. brucei MetRS, ATP depletion, Kinase-Glo luminescence;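 active means inhibition above a per-plate cutoff of the control wells' mean inhibition plus 3 SD, cut at about 5.5% in these data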;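 further: 0% = DMSO wells median and 100% = median of wells with control inhibitor compound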
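Test system: purified T. brucei MetRS enzyme. Also added: ATP, methionine and E. coli bulk tRNA substrates. Compound: 11.9 µM single point. Schedule: 15 min enzyme-compound preincubation, 2 h reaction, 10 min detection, 25 °C. Signal: luciferase luminescence of residual ATP, Kinase-Glo. Evaluation: percent inhibition versus plate control medians. Controls: DMSO wells, low control.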
Rin1-Abl PPI inh = inhibitors of Rin1-Abl protein binding, primary screen, biochemical, TR-FRET. Tyrosine-protein kinase ABL1 (Homo sapiens) + Ras and Rab interactor 1 (Homo sapiens), …. inhibition, % at 7.35 µM. hit rate 0.4% among 360,000; in the data active means inhibition above about 5%, passing the limit was not always enough
Target sequence (P00519 whole entry, looked up): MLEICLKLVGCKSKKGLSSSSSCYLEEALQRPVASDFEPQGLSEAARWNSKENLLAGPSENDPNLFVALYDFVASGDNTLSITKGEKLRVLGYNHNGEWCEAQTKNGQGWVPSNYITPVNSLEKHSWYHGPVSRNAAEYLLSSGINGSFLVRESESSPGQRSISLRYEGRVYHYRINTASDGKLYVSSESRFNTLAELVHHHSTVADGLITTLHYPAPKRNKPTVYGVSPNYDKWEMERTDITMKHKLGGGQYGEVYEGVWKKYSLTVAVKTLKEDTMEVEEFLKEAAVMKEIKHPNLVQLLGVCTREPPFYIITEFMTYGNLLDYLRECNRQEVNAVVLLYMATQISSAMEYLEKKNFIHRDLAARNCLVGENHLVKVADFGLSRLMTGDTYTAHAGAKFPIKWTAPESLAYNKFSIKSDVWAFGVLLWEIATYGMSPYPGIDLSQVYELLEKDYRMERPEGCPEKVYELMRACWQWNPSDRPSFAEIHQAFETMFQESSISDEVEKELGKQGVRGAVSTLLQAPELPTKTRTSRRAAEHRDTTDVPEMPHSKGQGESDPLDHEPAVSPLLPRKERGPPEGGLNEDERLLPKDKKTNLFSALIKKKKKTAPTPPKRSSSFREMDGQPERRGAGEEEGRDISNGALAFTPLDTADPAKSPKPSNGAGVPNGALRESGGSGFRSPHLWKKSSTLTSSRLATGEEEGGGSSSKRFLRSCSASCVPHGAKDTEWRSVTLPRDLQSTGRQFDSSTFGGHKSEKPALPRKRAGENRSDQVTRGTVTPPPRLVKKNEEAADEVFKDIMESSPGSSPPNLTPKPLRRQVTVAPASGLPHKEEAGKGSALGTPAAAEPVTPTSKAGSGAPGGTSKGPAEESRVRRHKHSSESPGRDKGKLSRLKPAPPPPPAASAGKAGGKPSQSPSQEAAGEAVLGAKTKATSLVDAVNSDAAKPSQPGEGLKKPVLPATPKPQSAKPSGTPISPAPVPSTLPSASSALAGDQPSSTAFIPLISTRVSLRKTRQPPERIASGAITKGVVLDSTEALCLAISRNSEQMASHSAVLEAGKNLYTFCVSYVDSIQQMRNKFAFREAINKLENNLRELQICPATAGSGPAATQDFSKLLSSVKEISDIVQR
Target sequence (Q13671 whole entry, looked up): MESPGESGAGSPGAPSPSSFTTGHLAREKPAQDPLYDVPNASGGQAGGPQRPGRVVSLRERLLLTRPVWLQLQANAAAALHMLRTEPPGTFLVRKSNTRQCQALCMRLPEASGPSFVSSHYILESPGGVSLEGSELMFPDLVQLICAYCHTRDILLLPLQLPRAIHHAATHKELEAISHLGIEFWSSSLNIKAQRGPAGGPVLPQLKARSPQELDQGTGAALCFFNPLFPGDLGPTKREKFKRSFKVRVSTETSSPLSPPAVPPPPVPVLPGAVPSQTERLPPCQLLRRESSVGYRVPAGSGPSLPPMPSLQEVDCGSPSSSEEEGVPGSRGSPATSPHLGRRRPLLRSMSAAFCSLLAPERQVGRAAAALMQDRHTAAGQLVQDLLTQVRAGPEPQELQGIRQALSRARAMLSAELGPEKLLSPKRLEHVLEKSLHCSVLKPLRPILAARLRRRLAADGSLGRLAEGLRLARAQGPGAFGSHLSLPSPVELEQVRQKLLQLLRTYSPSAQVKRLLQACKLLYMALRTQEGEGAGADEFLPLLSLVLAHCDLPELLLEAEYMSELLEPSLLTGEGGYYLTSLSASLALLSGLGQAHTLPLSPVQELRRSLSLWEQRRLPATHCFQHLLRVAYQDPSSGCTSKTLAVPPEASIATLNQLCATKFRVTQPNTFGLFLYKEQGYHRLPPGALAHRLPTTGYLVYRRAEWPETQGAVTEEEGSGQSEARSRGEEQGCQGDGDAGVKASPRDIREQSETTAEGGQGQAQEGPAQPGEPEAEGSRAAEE
UCH37 DUB inh = inhibitors of human UCH37 deubiquitinase, primary screen, biochemical, Ub-AMC cleavage, fluorescence; inhibition, % (test concentration not listed); Ubiquitin carboxyl-terminal hydrolase isozyme L5 (Homo sapiens), Q9Y5K5; hit rate 0.33% among 330,000; purified proteasome/UCH37;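 active means mean inhibition over replicate wells above about 20%, limit read from the data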;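 further: 0% = compound-free wells with enzyme and 100% = wells lacking proteasome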
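Schedule: 30 min plus 25 min, room temperature / Material: human UCH37 within purified proteasomes / Technique: AMC fluorescence intensity at 355/460 nm / Buffer or medium: pH 7.4 Tris-HCl (50 mM) with ovalbumin, ATP-MgCl2, DTT / Controls: wells without proteasome as full block, compound-free enzyme plus substrate as uninhibited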
ATG4B inh = ATG4B protease inhibitors, primary screen, biochemical, fluorescence, uHTS; Cysteine protease ATG4B (Homo sapiens), Q9Y4P1; ATG4B cleavage of LC3-PLA2, NBD-HPC fluorescence, 1 h; inhibition, % at 8.33 µM; hit rate 0.51% among 340,000; in the data active means inhibition above about 40%
Rin1-Abl confirm = Rin1-Abl binding inhibitor retest, confirmation, biochemical, TR-FRET | inhibition, % at 7.35 µM | purified proteins | hit rate 49% among 1,300 | shares compounds with Rin1-Abl PPI inh | AID 602124, 2011
GFP quench = GFP fluorescence inhibitors and quenchers, artefact control for Rin1-Abl interaction inhibitor project, biochemical; shares compounds with Rin1-Abl PPI inh; inhibitors/quenchers counterscreen; inhibition, % at 6.75 µM; hit rate 8.5% among 1,300;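 further: ABL1-eGFP fusion protein alone without its partner RIN1-SBP; 0% = protein with vehicle and 100% = wells lacking protein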
GFP quench dose = GFP fluorescence inhibitors and quenchers, dose response, artefact control for Rin1-Abl interaction inhibitor project, biochemical; GFP fluorescence interference/quenching counterscreen; IC50, µM; 230 tested, under 10 active; shares compounds with Rin1-Abl PPI inh; call rule not given here;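 further: ABL1-eGFP fusion protein alone without its RIN1 binding partner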
An asterisk follows results filed as active. This is a sample that favours compounds with a hit; in the whole collection about 1.4% have one here. Unless noted, no stated cut-off is given here; in the data, active means inhibition above about 6.5%; inactive means the rest.

What do the screens show for `CC12CN3CC(C)(CN(C1)C3c1ccccc1F)C2` (stereo not given)?
TbMetRS inhib: -2; Rin1-Abl PPI inh: 6.1*; UCH37 DUB inh: 1; ATG4B inh: 5; Rin1-Abl confirm: -3; GFP quench: -1

Results for Cc1c(NC(=O)c2ccc(N(C)S(=O)(=O)c3ccccc3)cc2)c(=O)n(-c2ccccc2)n1C ?
TbMetRS inhib: -1; Rin1-Abl PPI inh: 9.8*; UCH37 DUB inh: 2; ATG4B inh: -10; Rin1-Abl confirm: 1; GFP quench: -2

What do the screens show for `COc1ccc(CC(=O)Oc2ccc(C)cc2C)cc1`?
TbMetRS inhib: -1; Rin1-Abl PPI inh: 0; UCH37 DUB inh: 4; ATG4B inh: 6

Results for CCOC(=O)CN1C(=O)NC2NC(=O)NC21 (stereo not given) ?
TbMetRS inhib: 0; Rin1-Abl PPI inh: 14*; UCH37 DUB inh: 0; ATG4B inh: -11; Rin1-Abl confirm: 18*; GFP quench: 0; GFP quench dose: >68

Results for CC[C@@H](NCCCn1ccc(NC(=O)OCc2ccccc2)nc1=O)c1ccccc1 ?
TbMetRS inhib: -1; Rin1-Abl PPI inh: 8.4*; Rin1-Abl confirm: 8.8*; GFP quench: -1

How did CC(NC(=O)c1cc2c(=O)n(C)c3ccccc3c2n1C)c1ccc2c(c1)OCCO2 (stereo not given) do in these assays?
TbMetRS inhib: 1; Rin1-Abl PPI inh: 7.6*; UCH37 DUB inh: 0; ATG4B inh: -13; Rin1-Abl confirm: 11*; GFP quench: -2

Results for Cc1ccc(C(c2cc(Cl)c3cccnc3c2O)N2CCN(C)CC2)cc1 (stereo not given) ?
TbMetRS inhib: 0; Rin1-Abl PPI inh: 3; ATG4B inh: -5

Results for O=C1Cc2cccc(=O)c(O)c2C(=O)O1 ?
TbMetRS inhib: 0; Rin1-Abl PPI inh: 8.2*; Rin1-Abl confirm: 9.6*; GFP quench: 5

What do the screens show for `CS(=O)(=O)N(Cc1ccc(Cl)cc1)c1ccc(C(=O)N2CCN(c3ccccc3)CC2)cc1`?
TbMetRS inhib: 0; Rin1-Abl PPI inh: 1; UCH37 DUB inh: 5; ATG4B inh: 9

Results for CN1CCN(c2ccc(CNC(=O)C3Cc4c(-c5ccccc5)ccnc4O3)cc2)CC1 (stereo not given) ?
TbMetRS inhib: 0; Rin1-Abl PPI inh: 8.1*; Rin1-Abl confirm: 5; GFP quench: -1

How did Cc1c(NC(=O)c2ccccc2)c(=O)n(-c2ccccc2)n1C do in these assays?
TbMetRS inhib: -1; Rin1-Abl PPI inh: -3; UCH37 DUB inh: -1; ATG4B inh: 1

How did Cc1ccc2nc(NC3=NC4(CCCC4)C4=C(CCCC4=O)N3)oc2c1 do in these assays?
TbMetRS inhib: -1; Rin1-Abl PPI inh: -1

Results for CN(Cc1ccccc1)C(=O)c1ccc(NC(=O)Cc2ccc(NC(=O)C3CCN(C(=O)C4CCCC4)CC3)cc2)cc1 ?
TbMetRS inhib: 1; Rin1-Abl PPI inh: 14*; UCH37 DUB inh: 5; ATG4B inh: -16; Rin1-Abl confirm: 19*; GFP quench: -2; GFP quench dose: >68

How did O=C(NCc1ccc(F)cc1)C1CCN(S(=O)(=O)c2ccc3c(c2)OCCCO3)CC1 do in these assays?
TbMetRS inhib: 1; Rin1-Abl PPI inh: 0; UCH37 DUB inh: 3; ATG4B inh: 7

What do the screens show for `Cc1ccc(C(=O)OCC(=O)Nc2ccc3[nH]c(=O)[nH]c3c2)o1`?
TbMetRS inhib: 0; Rin1-Abl PPI inh: 3; UCH37 DUB inh: 5; ATG4B inh: -1

Results for Cc1cccc(C)c1OCc1cc(C(=O)N2CCN(c3ccc(F)cc3)CC2)no1 ?
TbMetRS inhib: -1; Rin1-Abl PPI inh: 0; UCH37 DUB inh: 1; ATG4B inh: 34

Results for COc1ccc(Cl)cc1NC(=O)/C=C\C(=O)O ?
TbMetRS inhib: 0; Rin1-Abl PPI inh: 5.4*; UCH37 DUB inh: 4; ATG4B inh: 4; Rin1-Abl confirm: -4; GFP quench: 0

What do the screens show for `CCN(CC)S(=O)(=O)c1ccc(N2CCOCC2)c(NC(=O)COc2ccccc2)c1`?
TbMetRS inhib: 0; Rin1-Abl PPI inh: 3; UCH37 DUB inh: 3; ATG4B inh: 26

What do the screens show for `Cc1ccccc1-c1cc(C(=O)N/N=C/c2cccnc2)c2ccccc2n1`?
TbMetRS inhib: 3; Rin1-Abl PPI inh: -2; ATG4B inh: -1

What do the screens show for `O=C(Cc1ccc(NC2=NC3CS(=O)(=O)CC3S2)cc1)NCc1ccccc1Cl` (stereo not given)?
TbMetRS inhib: 0; Rin1-Abl PPI inh: 16*; UCH37 DUB inh: 3; ATG4B inh: -5; Rin1-Abl confirm: 16*; GFP quench: 0

Results for C#CCOCCOCCOCCNc1nc(N2CCN(C(=O)CCCCCCCCCCNC(=O)Cn3cc(CCCCCN)nn3)CC2)nc(N2CCN(C(=O)CCCCCCCCCCNC(=O)[C@@H](CCC(=O)O)n3cc(CCCCCN)nn3)CC2)n1 ?
TbMetRS inhib: 0; Rin1-Abl PPI inh: 6; UCH37 DUB inh: 0; ATG4B inh: -8

What do the screens show for `Cc1nn(CC(=O)Nc2ccc(Cl)c(S(=O)(=O)N(C)C)c2)c(C)c1[N+](=O)[O-]`?
TbMetRS inhib: 1; Rin1-Abl PPI inh: 0; UCH37 DUB inh: 1; ATG4B inh: -2

What do the screens show for `COc1ccc(C(C)=O)cc1CSCC(=O)O`?
TbMetRS inhib: 0; Rin1-Abl PPI inh: 0; UCH37 DUB inh: 1; ATG4B inh: 0

Results for CC(C)CN1C(=O)NC(NS(=O)(=O)c2ccc(N)cc2)(C(F)(F)F)C1=O (stereo not given) ?
TbMetRS inhib: 0; Rin1-Abl PPI inh: 6.7*; UCH37 DUB inh: 3; ATG4B inh: 1; Rin1-Abl confirm: 0; GFP quench: 0

How did CCOC(=O)[C@]12CCCC=C1N(Cc1ccc(Cl)cc1Cl)C(=O)[C@H](CC(=O)NCc1ccc(C)o1)C2 do in these assays?
TbMetRS inhib: 0

Results for CCOC(=O)/C(C#N)=C/c1ccc(N2CCN(C)CC2)cc1 ?
TbMetRS inhib: 0; Rin1-Abl PPI inh: 0; UCH37 DUB inh: 4; ATG4B inh: -4

High-throughput results: PubChem BioAssay, several laboratories
